The values below come from ChEMBL document CHEMBL6127097, “Structure-Guided Discovery of cis-Hexahydro-pyrido-oxazinones as Reversible, Drug-like Monoacylglycerol Lipase Inhibitors” (J Med Chem, 2024).

The target in data set [1] is T1, Monoglyceride lipase (Mus musculus) (UniProt O35678).
T1 sequence (whole entry): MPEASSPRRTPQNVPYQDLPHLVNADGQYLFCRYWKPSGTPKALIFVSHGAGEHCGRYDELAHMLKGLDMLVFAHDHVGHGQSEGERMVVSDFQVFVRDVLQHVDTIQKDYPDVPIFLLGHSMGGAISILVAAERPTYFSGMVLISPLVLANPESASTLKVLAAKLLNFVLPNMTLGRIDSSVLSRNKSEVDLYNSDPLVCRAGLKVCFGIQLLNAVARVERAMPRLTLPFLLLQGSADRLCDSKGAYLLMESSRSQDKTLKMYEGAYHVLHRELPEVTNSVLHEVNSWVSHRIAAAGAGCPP
Put plainly: In vivo receptor occupancy at MAGL receptor in mouse at 30 mg/kg, ip measured after 16 hrs. Format: functional, organism-based. Put shortly: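 Mice dosed 30 mg/kg i.p. in NaCl/DMSO/TW80 (80/10/10). Brain proteome was prepared at set time points over 24 h and MAGL occupancy read by activity-based protein profiling.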

Data set [2] concerns the target T2, Monoglyceride lipase (Homo sapiens) (UniProt Q99685).
T2 sequence (whole entry): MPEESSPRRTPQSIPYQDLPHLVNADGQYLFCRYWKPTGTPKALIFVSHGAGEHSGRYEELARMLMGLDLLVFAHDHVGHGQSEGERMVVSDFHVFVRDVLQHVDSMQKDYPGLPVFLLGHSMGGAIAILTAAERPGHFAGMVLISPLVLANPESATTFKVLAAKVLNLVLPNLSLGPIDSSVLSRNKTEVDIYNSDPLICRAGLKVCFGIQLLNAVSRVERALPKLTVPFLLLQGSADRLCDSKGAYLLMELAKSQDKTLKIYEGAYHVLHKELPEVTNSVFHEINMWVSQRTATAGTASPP
Nature of the data set: Binding affinity to human MAGL assessed as association rate constant by SPR analysis. Put shortly: (§1)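 Human or rat MAGL was immobilized by amine coupling without ethanolamine quenching. Runs were done at 18 °C in 10 mM HEPES, 150 mM NaCl, 0.05% P20, 50 µM EDTA, pH 7.4, with 1% DMSO. Single-cycle kinetics used five concentrations, top 1 µM in 2-fold steps, at 30 µL/min, giving kon, koff and Kd.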
(In SPR one partner is held on a chip, and binding of the other changes the refractive index at the surface.)

In data set [3] the target is Fatty acid amide hydrolase (Mus musculus) (UniProt O08914). Nature of the data set: Inhibition of FAAH in mouse brain lysates at 10 uM by ABPP assay.
Chain of Fatty acid amide hydrolase (Mus musculus) (O08914 whole entry, looked up): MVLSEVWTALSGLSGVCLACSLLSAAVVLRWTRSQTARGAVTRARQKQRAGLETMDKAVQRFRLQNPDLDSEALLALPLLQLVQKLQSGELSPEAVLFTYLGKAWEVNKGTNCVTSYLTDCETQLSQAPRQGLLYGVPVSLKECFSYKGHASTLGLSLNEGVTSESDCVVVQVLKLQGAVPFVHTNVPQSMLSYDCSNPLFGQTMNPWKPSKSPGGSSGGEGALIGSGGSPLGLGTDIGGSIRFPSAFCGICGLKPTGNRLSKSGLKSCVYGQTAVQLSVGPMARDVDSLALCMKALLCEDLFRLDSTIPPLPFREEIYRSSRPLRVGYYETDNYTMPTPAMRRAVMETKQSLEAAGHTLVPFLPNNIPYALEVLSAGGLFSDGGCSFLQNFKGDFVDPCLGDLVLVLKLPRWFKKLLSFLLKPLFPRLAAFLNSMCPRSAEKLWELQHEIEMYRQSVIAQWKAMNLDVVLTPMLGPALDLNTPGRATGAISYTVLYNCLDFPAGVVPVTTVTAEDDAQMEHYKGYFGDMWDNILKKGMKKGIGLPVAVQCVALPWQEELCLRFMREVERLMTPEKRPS
For a further data set, the species on record is Homo sapiens. Nature of the data set: Inhibition of serotonin transporter (unknown origin) at 10 uM relative to control. Put shortly: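 Cerep panel of 50 off-targets, percent inhibition at 10 µM.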
Another data set relates to LLC-PK1. Nature of the data set: Substrate activity at human P-gp expressed in LLC-PK1 cells assessed as efflux ratio incubated for 3 hrs. The class given is cell-based. Put shortly:
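LLC-PK1 porcine kidney cells transfected with human or mouse P-gp, grown as polarized monolayers on filter plates. Compound is dosed apically or basolaterally and transport followed 3 h at 37 °C. Efflux ratio comes from unidirectional Papp; 1 µM zosuquidar defines permeability without P-gp.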

For data set [4], the target named is T1, Monoglyceride lipase (Mus musculus). Nature of the data set: In vivo receptor occupancy at MAGL receptor in mouse at 30 mg/kg, ip measured after 4 hrs. The class given is functional, organism-based.
Data set [5] has the same target. Put plainly: In vivo receptor occupancy at MAGL receptor in mouse at 10 mg/kg, ip measured after 4 hrs. The class given is functional, organism-based.
For data set [6], the target named is T2, Monoglyceride lipase (Homo sapiens). Nature of the data set: Binding affinity to human MAGL assessed as dissociation rate constant by SPR analysis. Put shortly:
as §1

In data set [7] the target is T3, Monoglyceride lipase (Rattus norvegicus) (UniProt Q8R431).
T3 sequence (whole entry): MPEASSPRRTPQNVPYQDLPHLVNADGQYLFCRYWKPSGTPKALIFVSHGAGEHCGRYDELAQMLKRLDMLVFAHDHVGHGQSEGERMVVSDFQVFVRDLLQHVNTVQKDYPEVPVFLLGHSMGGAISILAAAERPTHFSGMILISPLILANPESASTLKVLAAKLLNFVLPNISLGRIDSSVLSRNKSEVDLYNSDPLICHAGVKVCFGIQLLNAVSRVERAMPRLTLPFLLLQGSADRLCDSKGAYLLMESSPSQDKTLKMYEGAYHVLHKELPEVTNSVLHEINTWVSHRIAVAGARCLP
Put plainly: Binding affinity to rat MAGL assessed as association rate constant by SPR analysis. Put shortly:
as §1

Data set [8] can be described thus: Drug concentration in mouse CSF at 30 mg/kg, ip measured after 2 hrs. Conditions: read-out: Ct. The class given is ADME, organism-based, Cerebrospinal fluid.
The target of data set [9] is Voltage-gated inwardly rectifying potassium channel KCNH2 (Homo sapiens, UniProt Q12809). Nature of the data set: Inhibition of human ERG expressed in CHO cells by automated patch clamp method. The class given is toxicity, cell-based. Background: Patch clamp records ionic current or voltage across a cell membrane.
Chain of Voltage-gated inwardly rectifying potassium channel KCNH2 (Q12809 whole entry): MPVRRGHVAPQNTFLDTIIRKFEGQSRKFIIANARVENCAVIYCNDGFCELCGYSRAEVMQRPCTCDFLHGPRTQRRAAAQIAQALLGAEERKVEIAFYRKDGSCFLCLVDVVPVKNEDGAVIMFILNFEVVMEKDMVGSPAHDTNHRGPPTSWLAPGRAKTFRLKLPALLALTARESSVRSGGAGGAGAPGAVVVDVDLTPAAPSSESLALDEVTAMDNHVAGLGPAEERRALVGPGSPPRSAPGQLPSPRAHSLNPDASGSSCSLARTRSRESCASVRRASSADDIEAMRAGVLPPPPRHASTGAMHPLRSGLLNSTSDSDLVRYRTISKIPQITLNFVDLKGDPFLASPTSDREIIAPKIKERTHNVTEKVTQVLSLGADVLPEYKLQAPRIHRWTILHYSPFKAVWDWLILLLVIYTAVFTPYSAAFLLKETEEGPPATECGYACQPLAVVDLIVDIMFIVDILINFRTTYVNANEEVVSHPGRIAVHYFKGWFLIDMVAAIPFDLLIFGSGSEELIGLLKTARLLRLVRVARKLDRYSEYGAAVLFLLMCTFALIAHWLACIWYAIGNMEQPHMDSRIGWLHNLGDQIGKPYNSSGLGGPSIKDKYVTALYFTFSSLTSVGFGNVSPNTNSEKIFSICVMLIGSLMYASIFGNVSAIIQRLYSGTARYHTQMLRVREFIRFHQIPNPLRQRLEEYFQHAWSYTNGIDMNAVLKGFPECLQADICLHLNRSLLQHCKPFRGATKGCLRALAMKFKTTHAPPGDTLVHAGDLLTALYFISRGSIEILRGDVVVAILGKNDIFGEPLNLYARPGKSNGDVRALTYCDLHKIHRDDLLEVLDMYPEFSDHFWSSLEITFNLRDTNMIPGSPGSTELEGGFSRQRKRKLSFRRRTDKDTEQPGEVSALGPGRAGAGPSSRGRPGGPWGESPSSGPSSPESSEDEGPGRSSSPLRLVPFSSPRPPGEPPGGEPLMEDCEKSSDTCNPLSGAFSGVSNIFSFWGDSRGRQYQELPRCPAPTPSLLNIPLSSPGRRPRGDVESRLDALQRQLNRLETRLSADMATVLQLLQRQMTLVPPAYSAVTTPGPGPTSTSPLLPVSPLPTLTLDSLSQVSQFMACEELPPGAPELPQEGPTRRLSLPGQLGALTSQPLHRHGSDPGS
The nature of data set [10]: Chemical stability at pH 10 incubated for 2 hrs. The class given is physicochemical. Conditions: buffer, pH 10, 2 h. Put shortly:
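Compound was held in aqueous buffer at the stated pH for 2 h at 37 °C.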

Data set [11] in a line: Aqueous solubility of compound in phosphate buffer at pH 6.5 by HPLC or MS/MS analysis. The class given is physicochemical. Conditions: buffer. Put shortly: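 Lyophilization solubility assay (LYSA) starting from a 10 mM DMSO stock. DMSO was removed by centrifugal vacuum evaporation, then 0.05 M phosphate buffer pH 6.5 was added and samples sonicated. Filtrates were analysed by MS/MS and/or HPLC against a 4- to 7-point calibration curve.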

The nature of data set [12]: Phototoxicity in mouse 3T3 cells. Conditions: nih3t3. Format: toxicity, cell-based.
A short description of data set [13]: Drug concentration in mouse CSF at 3 mg/kg, ip measured after 4 hrs. Conditions: read-out: Ct. The class given is ADME, organism-based, Cerebrospinal fluid.
Data set [14] can be described thus: AUClast in Wistar rat at 10 mg/kg, ip measured upto 24 hrs by LC-MS/MS analysis. Format: ADME, organism-based. Conditions: in vivo.
A short description of data set [15]: Ratio of drug concentration in Wistar rat CSF to plasma at 10 mg/kg, ip measured upto 7 hrs by LC-MS/MS analysis. The class given is ADME, organism-based. Put shortly:
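Male Wistar rats, single dose. i.v. in NMP/0.9% NaCl 30:70; p.o. and i.p. in NMP/HPMC/diisooctyl sulfosuccinate 10:90; 3 per i.v./p.o. group, 6 i.p. K2EDTA plasma sampled 0.083–7 h, plus 24 h for i.v./p.o.; brain and CSF at 1, 2, 7 h (i.p. only). LC-MS/MS, noncompartmental analysis.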

Data set [16] can be described thus: Inhibition of Cynomolgus monkey MAGL using native substrate by Rapidfire MS assay.
For a further data set, the target named is T4, Monoglyceride lipase (Homo sapiens, UniProt Q99685).
T4 sequence (Q99685 whole entry): T2 sequence (whole entry)
Put plainly: Binding affinity to human MAGL assessed as equilibrium dissociation constant by SPR analysis. Put shortly:
as §1

Data set [17] is described as follows: Cmax in Wistar rat at 5 mg/kg, po measured upto 24 hrs by LC-MS/MS analysis. Format: ADME, organism-based. Conditions: in vivo. Put shortly:
(§2)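 Male Wistar rats (N = 3 per group) received a single dose. The i.v. dose was 1 mg/kg in NMP/0.9% NaCl 30:70. The p.o. dose was 5 mg/kg in NMP/HPMC/diisooctyl sulfosuccinate 10:90. Blood was taken into K2EDTA from 0.083 (i.v.) or 0.25 h to 24 h. Plasma was assayed by LC-MS/MS and analysed non-compartmentally.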

Data set [18] can be described thus: AUClast in Wistar rat at 5 mg/kg, po measured upto 24 hrs by LC-MS/MS analysis. Format: ADME, organism-based. Conditions: in vivo. Put shortly: as §2
Data set [19] in a line: Cmax in Wistar rat at 10 mg/kg, ip measured upto 24 hrs by LC-MS/MS analysis. Format: ADME, organism-based. Conditions: in vivo.

Molecules are shown by their SMILES. ≈ marks a conversion by molar mass, not a printed value. Calls of active or inactive are those of the source. The calls are words filed in the database; no cut-off is given here.

With `O=C1CO[C@H]2CCN(C(=O)N3CCC(Cc4ccc(C(F)(F)F)cc4)CC3)C[C@H]2N1` [listing 1 of 2 here], the Activity in data set [1] was determined as 60%; in data set [4], 93%; in [5] it was 79%. Further, the K is 2.5 10^5/M/s in data set [2], 7.5 10^-3/s in data set [6] and 2.6 10^5/M/s in data set [7]. For the same molecule, in [3], the inhibition (usually the percentage by which the read-out fell short of the control) is “inactive”. In the data set filed under Homo sapiens, this molecule had an inhibition of 57%. Further, the Ratio with LLC-PK1 was 2.4.

`O=C1CO[C@H]2CCN(C(=O)N3CCC(Cc4ccc(C(F)(F)F)cc4)CC3)C[C@H]2N1` [listing 2 of 2 here]: the concentration at 2 h in data set [8] was determined as 689 nM. Further, the results for the IC50 in [9] and in [16] were 7700 nM and 16 nM, respectively. Moreover, in data set [10], the Stability entry is listed as “Stable”. The solubility (commonly the dissolved amount per volume that the medium holds) in data set [11] is 231 µg/mL (≈ 543 µM). Also, in data set [12], the Activity entry is given as “Non-Toxic”. The concentration at 4 h in data set [13] was 31.2 nM. Also, the area under the curve AUC(0-t) (in general, exposure summed from dosing to a finite time, without extrapolation to infinity) at 24 h in data set [14] came out at 40200 ng·h/mL; in [18], 19100 ng·h/mL. Moreover, in [15], the Kp (usually the ratio of the level in a tissue or fluid to that in plasma or blood) at 7 h came out at 0.017. Besides, the dissociation constant Kd – broadly, the free concentration of one partner at which half of the binding sites on the other are occupied at equilibrium, for simple one-to-one binding – at Monoglyceride lipase is 45 nM. For the same molecule, the Cmax (usually the peak of the concentration-time curve) in [17] turned out to be 1290 ng/mL; in [19], 12200 ng/mL.
